Legend:
SARS-CoV-2 = assay: Antiviral activity against SARS COV-2 infected in monkey vero cells assessed as reduction in virus-induced cytopathic effect preincubated with virus for 1 hr followed by cell infection and measured after 5 days by microscopic analysis; format: functional, organism-based; settings: Severe acute respiratory syndrome coronavirus 2, Vero
Vero = assay: Cytotoxicity in African green monkey Vero cells assessed as reduction in cell viability measured after 5 days by resazurin dye based assay; settings: chlorocebus sabaeus, vero, 120 h; time 5 day
How it was run: (§1)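 Cells (about 10⁵/well, 5% FBS) were added to two-fold compound dilutions (eight concentrations from 100 μM; DMSO control) and held 5 days at 36.5 °C in CO2. Medium was then replaced with resazurin (25 μg/mL) for 4 h and stopped with SDS. Fluorescence was read at Ex 525 / Em 580–640 nm, with background wells without resazurin subtracted. Done in two replicates; CC50 calculated.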

HEL = assay: Cytotoxicity against human HEL cells assessed as reduction in cell viability measured after 3 days by beckman coulter counting method; format: cell-based; settings: 72 h, time 3 day
How it was run: (§2)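 Cells were seeded at 5 × 10³/well, grown 24 h, then exposed to compound from 100 μM downward for 3 days at 37 °C. Cell number was counted with a Coulter counter.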

Human alphaherpesvirus 3 [1] = assay: Antiviral activity against Varicella zoster virus assessed as inhibition of viral replication; format: functional, organism-based
HEp-2 = assay: Cytotoxicity in human Hep2 cells assessed as reduction in cell viability measured after 3 days by beckman coulter counting method; format: functional; settings: HEp-2, 72 h, time 3 day
How it was run: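 Hep2 cells seeded at 5 × 10³ cells/well and allowed to grow 24 h, then exposed to compound dilutions starting at 100 μM for 3 days at 37 °C. Cell number measured by Coulter counter.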

[2] = test system: Respiratory syncytial virus; assay: Antiviral activity against Respiratory syncytial virus assessed as reduction in virus-induced cytopathic effect by MTS assay; format: functional, organism-based; settings: human respiratory syncytial virus
Human alphaherpesvirus 3 [3] = assay: Antiviral activity against thymidine kinase deficient Varicella zoster virus; format: functional, organism-based
How it was run: (§3)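 Confluent HEL cultures received 100 CCID50 or 20 PFU of virus, with 2 h adsorption before inoculum removal. Cells were then incubated with compound from 100 μM downward. Cytopathicity or plaques were scored once untreated infected controls reached completion.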

Human alphaherpesvirus 3 [4] = assay: Antiviral activity against thymidine kinase positive Varicella zoster virus; format: functional, organism-based; how it was run: as §3
[5] = Cytotoxicity in pig PEK cells assessed as reduction in cell viability measured after 5 days by resazurin dye based assay; design: species or system Sus scrofa, Kidney; settings: 120 h, time 5 day; how it was run: as §1
MDCK = assay: Cytotoxicity in dog MDCK cells assessed as reduction in cell viability measured after 3 days by beckman coulter counting method; format: cell-based, Canis lupus familiaris; settings: mdck, 72 h, time 3 day; how it was run: as §2
Powassan virus = assay: Antiviral activity against Powassan virus infected in pig PEK cells assessed as reduction in virus plaque formation preincubated with virus for 1 hr followed by cell infection and measured after 1 hr by crystal violet staining based assay; format: functional, organism-based
Human betaherpesvirus 5 [6] = assay: Antiviral activity against Human cytomegalovirus Davis; format: functional, organism-based; settings: Human betaherpesvirus 5, Davis; how it was run: as §3
Human betaherpesvirus 5 [7] = assay: Antiviral activity against Human cytomegalovirus AD169; format: functional, organism-based; settings: Human betaherpesvirus 5, AD169; how it was run: as §3
Chikungunya virus = assay: Antiviral activity against Chikungunya virus infected in African green monkey Vero cells assessed as reduction in virus plaque formation preincubated with virus for 1 hr followed by cell infection and measured after 1 hr by crystal violet staining based assay; format: functional, organism-based
[8] = test system: Tick-borne encephalitis virus; assay: Antiviral activity against Tick-borne encephalitis virus infected in pig PEK cells assessed as reduction in virus plaque formation preincubated with virus for 1 hr followed by cell infection and measured after 1 hr by crystal violet staining based assay; format: functional, organism-based
Influenza A virus = assay: Antiviral activity against Influenza A virus (H1N1) infected in MDCK cells assessed as reduction in cytopathic effect preincubated with cells for 1 hrs followed by viral addition and measured after 24 hrs by Reed-Muench method; format: functional, organism-based
How it was run: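 MDCK monolayers were pre-incubated 1 h at 37 °C with 3-fold compound dilutions (from 2 mg/mL DMSO stock), then infected at MOI 1 for 24 h. Supernatant yield was titrated by 10-fold dilutions on fresh MDCK for 72 h. Titre was read by hemagglutination with 1% chicken erythrocytes and calculated by Reed-Muench as TID50 per 100 μL.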

[9] = Selectivity index, ratio of CC50 for African green monkey Vero cells to EC50 for Antiviral activity against Chikungunya virus infected in African green monkey Vero cells; format: toxicity; settings: read-out: Ratio CC50/EC50
[10] = test system: Omsk hemorrhagic fever virus; assay: Antiviral activity against Omsk hemorrhagic fever virus infected in pig PEK cells assessed as reduction in virus plaque formation preincubated with virus for 1 hr followed by cell infection and measured after 1 hr by crystal violet staining based assay; format: functional, organism-based
[11] = Selectivity index, ratio of CC50 for pig PEK cells to EC50 for Antiviral activity against Omsk hemorrhagic fever virus infected in pig PEK cells; format: toxicity, cell-based; settings: read-out: Ratio CC50/EC50
[12] = Selectivity index, ratio of CC50 for pig PEK cells to EC50 for Antiviral activity against Tick-borne virus encephalitis infected in pig PEK cells; format: toxicity, cell-based; settings: read-out: Ratio CC50/EC50
[13] = Selectivity index, ratio of CC50 for pig PEK cells to EC50 for Antiviral activity against Powassan virus infected in pig PEK cells; format: toxicity, cell-based; settings: read-out: Ratio CC50/EC50
[14] = Selectivity index, ratio of CC50 for human HEL cells to EC50 for antiviral activity against thymidine kinase positive Varicella zoster virus; format: toxicity; settings: read-out: Ratio CC50/EC50
[15] = Selectivity index, ratio of CC50 for human HEL cells to EC50 for antiviral activity against thymidine kinase deficient Varicella zoster virus; format: toxicity; settings: read-out: Ratio CC50/EC50

SMILES	EC50 (SARS-CoV-2) [µM]	CC50 (Vero) [µM]	CC50 (HEL) [µM]	CC50 (HEp-2) [µM]	EC50 [2] [µM]	EC50 (Human alphaherpesvirus 3 [3]) [µM]	EC50 (Human alphaherpesvirus 3 [4]) [µM]	CC50 [5] [µM]	CC50 (MDCK) [µM]	EC50 (Powassan virus) [µM]	EC50 (Human betaherpesvirus 5 [6]) [µM]	EC50 (Human betaherpesvirus 5 [7]) [µM]	EC50 (Chikungunya virus) [µM]	EC50 [8] [µM]	EC50 (Influenza A virus) [µM]	other results
O=c1nc2c(cn1[C@@H]1O[C@H](CO)[C@@H](O)[C@H]1O)Oc1ccccc1N2	> 100	> 100	–	–	–	–	–	–	–	–	–	–	–	–	–	–
Nc1nc2c(ncn2COCCO)c(=O)[nH]1 [ACYCLOVIR]	–	–	> 300	–	–	–	–	–	–	–	–	–	–	–	–	EC50 (Human alphaherpesvirus 3 [1]): 0.009 µM
COc1ccc(C(OC[C@H]2O[C@@H](n3cc4c(nc3=O)Nc3c(OCCN)cccc3O4)C[C@@H]2O)(c2ccccc2)c2ccc(OC)cc2)cc1	> 100	> 100	–	–	–	–	–	–	–	–	–	–	–	–	–	–
CN1c2ccccc2Oc2cn([C@H]3C[C@H](O)[C@@H](CO)O3)c(=O)nc21	> 100	> 100	> 100	> 100	> 100	> 100	> 100	> 100	> 100	> 50	> 100	> 100	> 50	40	–	–
COc1ccc(C(OC[C@H]2O[C@@H](n3cc4c(nc3=O)Nc3c(OCCN)cccc3O4)[C@H](O)[C@@H]2O)(c2ccccc2)c2ccc(OC)cc2)cc1	> 100	> 100	–	–	–	–	–	–	–	–	–	–	–	–	–	–
NCCOc1cccc2c1Nc1nc(=O)n([C@H]3C[C@H](O)[C@@H](CO)O3)cc1O2	1.12	1.81	–	–	–	–	–	–	–	–	–	–	–	–	–	–
NC(=O)c1ncn([C@@H]2O[C@H](CO)[C@@H](O)[C@H]2O)n1 [RIBAVIRIN]	–	–	–	250	2	–	–	–	–	–	–	–	–	–	–	–
CCC(CC)O[C@@H]1C=C(C(=O)O)C[C@H](N)[C@H]1NC(C)=O [OSELTAMIVIR CARBOXYLATE]	–	–	–	–	–	–	–	–	> 100	–	–	–	–	–	2.9	–
O=c1nc2c(cn1COCCO)Oc1ccccc1N2	> 100	> 100	> 100	> 100	> 100	> 100	> 100	> 100	> 100	> 50	> 100	> 100	28	23.6	25	selectivity ratio [9]: > 3; EC50 [10]: 7.2 µM; selectivity ratio [11]: > 13; selectivity ratio [12]: > 4
Nc1onc(C(=O)OCC23CC4CC(CC(C4)C2)C3)c1CCc1ccccc1	–	–	–	–	–	–	–	> 100	–	15	–	–	–	4	–	EC50 [10]: 15 µM
Nc1ccn(C[C@@H](CO)OCP(=O)(O)O)c(=O)n1 [CIDOFOVIR]	–	–	> 300	–	–	–	–	–	–	–	0.61	–	–	–	–	–
NCCOc1cccc2c1Nc1nc(=O)n([C@@H]3O[C@H](CO)[C@@H](O)[C@H]3O)cc1O2	2.52	2.92	–	–	–	–	–	–	–	–	–	–	–	–	–	–
CCCCCCCCCOc1ccc2c(c1)Nc1nc(=O)n(COCCO)cc1O2	> 100	–	> 100	–	–	> 100	> 100	–	> 100	–	> 100	> 100	–	–	> 100	–
CN1c2ccccc2Oc2cn(COCCO)c(=O)nc21	> 100	> 100	> 100	> 100	> 100	> 100	> 100	> 100	> 100	13.5	> 100	> 100	15	16	33	selectivity ratio [9]: > 6; EC50 [10]: 4.5 µM; selectivity ratio [13]: > 7; selectivity ratio [11]: > 22; selectivity ratio [12]: > 6
O=c1nc(NO)ccn1[C@@H]1O[C@H](CO)[C@@H](O)[C@H]1O [N-HYDROXYCYTIDINE]	7.4	> 100	–	–	–	–	–	–	–	–	–	–	–	–	–	–
Nc1nc(O)c2ncn(COC(CO)CO)c2n1 [GANCICLOVIR]	–	–	> 300	–	–	–	–	–	–	–	1.79	19	–	–	–	–
CCCCCCCCOc1ccc2c(c1)N(C)c1nc(=O)n([C@H]3C[C@H](O)[C@@H](CO)O3)cc1O2	> 100	> 100	> 100	> 100	> 100	> 100	8.7	> 100	> 100	13.3	> 100	> 100	23.8	22	104	selectivity ratio [9]: > 4; selectivity ratio [13]: > 7; selectivity ratio [14]: 74; selectivity ratio [12]: > 4
NOCN1c2ccccc2Oc2cn([C@H]3C[C@H](O)[C@@H](CO)O3)c(=O)nc21	> 100	> 100	–	–	–	–	–	–	–	–	–	–	–	–	–	–
COc1ccc(C(OC[C@H]2O[C@@H](n3cc4c(nc3=O)Nc3ccccc3O4)[C@H](O)[C@@H]2O)(c2ccccc2)c2ccc(OC)cc2)cc1	11.5	15.9	–	–	–	–	–	–	–	–	–	–	–	–	–	–
CCCCCCCc1cc2cn([C@H]3C[C@H](O)[C@@H](CO)O3)c(=O)nc2o1	–	–	–	–	–	–	–	–	–	–	–	–	–	–	–	EC50 (Human alphaherpesvirus 3 [1]): 0.027 µM
CCCCCCCCCOc1ccc2c(c1)N(C)c1nc(=O)n([C@H]3C[C@H](O)[C@@H](CO)O3)cc1O2	> 100	> 100	> 100	> 100	> 100	> 20	> 20	> 100	> 100	2.4	> 100	> 100	6.3	2.53	35	selectivity ratio [9]: > 15; selectivity ratio [13]: > 42; selectivity ratio [12]: > 40
CCCCCCCCCOc1ccc2c(c1)Nc1nc(=O)n([C@H]3C[C@H](O)[C@@H](CO)O3)cc1O2	> 100	> 100	> 100	> 100	> 100	14.2	0.2	> 100	> 100	7.7	> 100	> 100	7.4	5.3	> 40	selectivity ratio [9]: > 13; selectivity ratio [13]: > 13; selectivity ratio [14]: > 500; selectivity ratio [12]: > 18; selectivity ratio [15]: > 8
CO[C@@H]1[C@H](O)[C@@H](CO)O[C@H]1n1cc2c(nc1=O)Nc1ccccc1O2	> 100	> 100	–	–	–	–	–	–	–	–	–	–	–	–	–	–
COc1ccc(C(OCCOCn2cc3c(nc2=O)Nc2ccccc2O3)(c2ccccc2)c2ccc(OC)cc2)cc1	> 100	> 100	> 100	> 100	> 100	> 100	> 100	> 100	> 100	21	> 100	> 100	> 50	36	14	EC50 [10]: 21.4 µM; selectivity ratio [13]: > 5; selectivity ratio [11]: > 4; selectivity ratio [12]: > 2
COc1ccc(C(OC[C@H]2O[C@@H](n3cc4c(nc3=O)Nc3ccccc3O4)[C@H](OC)[C@@H]2O)(c2ccccc2)c2ccc(OC)cc2)cc1	12.4	26.5	–	–	–	–	–	–	–	–	–	–	–	–	–	–
CCCCCCCCCCOc1ccc2c(c1)N(C)c1nc(=O)n([C@H]3C[C@H](O)[C@@H](CO)O3)cc1O2	> 100	59	> 100	> 100	> 100	15.1	10.7	79	> 40	0.45	20	> 20	0.71	5.4	23	selectivity ratio [9]: 83; selectivity ratio [14]: > 11; selectivity ratio [15]: > 6

— ChEMBL document CHEMBL4842312, “Phenoxazine nucleoside derivatives with a multiple activity against RNA and DNA viruses” (Eur J Med Chem, 2021)
